≈ marks a conversion by molar mass, not a printed value.
What was measured:
Staphylococcus aureus [1] = experiment: Antibacterial activity against Staphylococcus aureus ACH-0231 isolate with gyrA Ser84Leu, Glu88Lys and grlA Ser80Tyr, Glu84Gly mutant after 24 hrs by broth microdilution method; type: functional
Staphylococcus aureus [2] = experiment: Antibacterial activity against Staphylococcus aureus ATCC 33591 isolate after 24 hrs by broth microdilution method; type: functional; conditions: ATCC 33591, 24 h
Outline: (§1)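 Broth microdilution per CLSI guidelines. MIC taken as the lowest concentration preventing visible growth at 24 h. Each MIC determined at least twice.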

Staphylococcus aureus [3] = experiment: Antibacterial activity against Staphylococcus aureus ACH-0210 isolate with gyrA Ser84Leu and grlA Ser80Phe mutant after 24 hrs by broth microdilution method; type: functional
Staphylococcus aureus [4] = experiment: (§2) Antibacterial activity against Staphylococcus aureus ACH-0129 isolate with gyrA Ser84Leu, Glu88Val and grlA Ser80Phe, Ala116Val mutant after 24 hrs by broth microdilution method; type: functional
Staphylococcus aureus [5] = experiment: Antibacterial activity against Staphylococcus aureus ACH-0141 isolate with gyrA Ser84Leu, Glu88Val and grlA Ser80Phe, Ala116Val mutant after 24 hrs by broth microdilution method; type: functional
Staphylococcus aureus [6] = experiment: Antibacterial activity against Staphylococcus aureus ACH-0186 isolate with gyrA Ser84Leu and grlA Ser80Phe, Ala116Val mutant after 24 hrs by broth microdilution method; type: functional
Staphylococcus aureus [7] = experiment: Antibacterial activity against Staphylococcus aureus BSA678 isolate with gyrA Ser84Leu, Ser85Pro and grlA Ser80Phe, Glu84Lys mutant after 24 hrs by broth microdilution method
Staphylococcus aureus [8] = experiment: Antibacterial activity against Staphylococcus aureus ATCC 29213 after 24 hrs by broth microdilution method; type: functional; conditions: ATCC 29213, 24 h; outline: as §1
Staphylococcus aureus [9] = experiment: Antibacterial activity against Staphylococcus aureus ACH-0216 isolate with grlA Ser80Phe mutant after 24 hrs by broth microdilution method; type: functional; outline: as §1
Staphylococcus aureus [10] = experiment: Antibacterial activity against Staphylococcus aureus ACH-0221 isolate with gyrA Ser84Leu mutant after 24 hrs by broth microdilution method; type: functional; outline: as §1
Staphylococcus aureus [11] = experiment: Antibacterial activity against Staphylococcus aureus ACH-0126 isolate with gyrA Ser84Leu and grlA Ser80Phe mutant after 24 hrs by broth microdilution method; type: functional
Staphylococcus aureus [12] = experiment: Antibacterial activity against Staphylococcus aureus ATCC 700699 isolate with gyrA Ser84Leu, Glu409Lys and grlA Ser80Phe mutant after 24 hrs by broth microdilution method; type: functional; conditions: ATCC 700699, 24 h
Staphylococcus aureus [13] = experiment: Antibacterial activity against Staphylococcus aureus ACH-0218 isolate with grlA Glu84Lys mutant after 24 hrs by broth microdilution method; type: functional; outline: as §1
Staphylococcus aureus [14] = experiment: Antibacterial activity against Staphylococcus aureus ACH-0204 isolate with gyrA Ser84Leu mutant after 24 hrs by broth microdilution method; type: functional; outline: as §1
Staphylococcus aureus [15] = experiment: as §2; type: functional; remark: listed apart in the source
Staphylococcus aureus [16] = experiment: Antibacterial activity against Staphylococcus aureus ACH-0203 isolate with gyrA Ser84Leu and grlA Ser80Phe, Ala116Val mutant after 24 hrs by broth microdilution method; type: functional; outline: as §1
Staphylococcus aureus [17] = experiment: Antibacterial activity against Staphylococcus aureus BSA643 isolate with gyrA Ser84Leu and grlA Ser80Tyr, Glu84Gly mutant after 24 hrs by broth microdilution method; type: functional
Staphylococcus aureus [18] = experiment: Antibacterial activity against Staphylococcus aureus ACH-0192 isolate with gyrA Ser84Leu and grlA Ser80Phe, Ala116Val mutant after 24 hrs by broth microdilution method; type: functional
Staphylococcus aureus [19] = experiment: Antibacterial activity against Staphylococcus aureus ACH-0201 isolate with gyrA Ser84Leu, Glu88Val and grlA Ser80Phe, Ala116Val mutant after 24 hrs by broth microdilution method; type: functional
Staphylococcus aureus [20] = experiment: Antibacterial activity against Staphylococcus aureus NY2746 isolate with gyrA Ser84Leu and grlA Ser80Phe mutant after 24 hrs by broth microdilution method; type: functional
Staphylococcus aureus [21] = experiment: Antibacterial activity against Staphylococcus aureus ACH-0206 isolate with gyrA Ser84Leu mutant after 24 hrs by broth microdilution method; type: functional; outline: as §1
[22] = Inhibition of Staphylococcus aureus wild-type topoisomerase 4 decatenation activity assessed as unlinking of DNA microcircles from kinetoplast DNA
Outline: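 S. aureus topo IV reconstituted from His-purified recombinant GrlA and GrlB (E. coli BL21(DE3)pLysS expression), mixed 1:1 molar on ice 10 min. 0.1 μg catenated kDNA with 2 U enzyme, 30 min at 37°C in 1 mM ATP, 5 mM DTT, 5 mM MgCl2, 50 μg/ml BSA, 50 mM Tris-HCl pH 7.5, 250 mM potassium glutamate. Products on 1% agarose gel, ethidium-stained, quantitated; IC50 by nonlinear regression.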

[23] = Inhibition of Staphylococcus aureus […] topoisomerase 4 grlA S80F mutant decatenation activity assessed as unlinking of DNA microcircles from kinetoplast DNA
Outline: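 Recombinant S. aureus GrlA (Ser80Phe) and GrlB were mixed 1:1 molar on ice for 10 min. kDNA (0.1 μg) with 2 U enzyme, 30 min at 37°C, in 1 mM ATP, 5 mM MgCl2, 250 mM K-glutamate, 50 mM Tris pH 7.5. Reactions stopped with EDTA, run on 1% agarose-TBE and ethidium-stained, minicircles quantitated. IC50 by nonlinear regression.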

DNA gyrase subunit A = DNA gyrase subunit A (Staphylococcus aureus, UniProt P20831, S84L); experiment: Inhibition of Staphylococcus aureus DNA gyrase gyrA S84L mutant supercoiling activity assessed as effect on conversion of relaxed pBR322 DNA to supercoiled form

SMILES | MIC (Staphylococcus aureus [1]) [µg/mL] | MIC (Staphylococcus aureus [2]) [µg/mL] | MIC (Staphylococcus aureus [3]) [µg/mL] | MIC (Staphylococcus aureus [4]) [µg/mL] | MIC (Staphylococcus aureus [5]) [µg/mL] | MIC (Staphylococcus aureus [6]) [µg/mL] | MIC (Staphylococcus aureus [7]) [µg/mL] | MIC (Staphylococcus aureus [8]) [µg/mL] | MIC (Staphylococcus aureus [9]) [µg/mL] | MIC (Staphylococcus aureus [10]) [µg/mL] | MIC (Staphylococcus aureus [11]) [µg/mL] | MIC (Staphylococcus aureus [12]) [µg/mL] | MIC (Staphylococcus aureus [13]) [µg/mL] | MIC (Staphylococcus aureus [14]) [µg/mL] | MIC (Staphylococcus aureus [16]) [µg/mL] | MIC (Staphylococcus aureus [17]) [µg/mL] | MIC (Staphylococcus aureus [18]) [µg/mL] | MIC (Staphylococcus aureus [19]) [µg/mL] | MIC (Staphylococcus aureus [20]) [µg/mL] | MIC (Staphylococcus aureus [21]) [µg/mL] | further results
Cc1cc(-c2cc3c(cc2F)c(=O)c2c(=O)[nH]sc2n3C2CC2)ccn1 | 16 (≈ 43.5 µM) | 0.004 (≈ 0.0109 µM) | 0.5 (≈ 1.36 µM) | 4 (≈ 10.9 µM) | 16 (≈ 43.5 µM) | 0.5 (≈ 1.36 µM) | 4 (≈ 10.9 µM) | 0.008 (≈ 0.0218 µM) | 0.016 (≈ 0.0435 µM) | 0.03 (≈ 0.0817 µM) | 0.5 (≈ 1.36 µM) | 0.25 (≈ 0.68 µM) | 0.08 (≈ 0.218 µM) | 0.03 (≈ 0.0817 µM) | 2 (≈ 5.44 µM) | 0.25 (≈ 0.68 µM) | 2 (≈ 5.44 µM) | 8 (≈ 21.8 µM) | 0.5 (≈ 1.36 µM) | 0.03 (≈ 0.0817 µM) | MIC (Staphylococcus aureus [15]): 4 µg/mL (≈ 10.9 µM)
COc1c(-c2cc(C)nc(C)c2)c(F)cc2c(=O)c3c(=O)[nH]sc3n(C3CC3)c12 | 1 (≈ 2.43 µM) | 0.004 (≈ 0.00972 µM) | 0.125 (≈ 0.304 µM) | 0.5 (≈ 1.22 µM) | 2 (≈ 4.86 µM) | 0.25 (≈ 0.608 µM) | 0.5 (≈ 1.22 µM) | 0.004 (≈ 0.00972 µM) | 0.008 (≈ 0.0194 µM) | 0.03 (≈ 0.0729 µM) | 0.125 (≈ 0.304 µM) | 0.125 (≈ 0.304 µM) | 0.004 (≈ 0.00972 µM) | 0.016 (≈ 0.0389 µM) | 1 (≈ 2.43 µM) | 0.125 (≈ 0.304 µM) | 1 (≈ 2.43 µM) | 1 (≈ 2.43 µM) | 0.25 (≈ 0.608 µM) | 0.015 (≈ 0.0365 µM) | IC50 [22]: 800 nM; IC50 [23]: 9.3 µM; MIC (Staphylococcus aureus [15]): 0.5 µg/mL (≈ 1.22 µM); IC50 (DNA gyrase subunit A): 21.5 µM
O=C(O)c1cn(C2CC2)c2cc(N3CCNCC3)c(F)cc2c1=O [CIPROFLOXACIN] | – | – | – | – | – | – | 128 (≈ 386 µM) | 0.25 (≈ 0.754 µM) | 2 (≈ 6.04 µM) | 1 (≈ 3.02 µM) | – | – | 2 (≈ 6.04 µM) | 0.5 (≈ 1.51 µM) | 128 (≈ 386 µM) | – | – | – | – | 0.5 (≈ 1.51 µM) | IC50 [22]: 3000 nM; IC50 [23]: > 40 µM
CO/N=C1\CN(c2nc3c(cc2F)c(=O)c(C(=O)O)cn3C2CC2)CC1CN (centres undefined) [GEMIFLOXACIN] | > 64 | 0.06 (≈ 0.154 µM) | 4 (≈ 10.3 µM) | 8 (≈ 20.5 µM) | 4 (≈ 10.3 µM) | 4 (≈ 10.3 µM) | 64 (≈ 164 µM) | 0.03 (≈ 0.077 µM) | 0.125 (≈ 0.321 µM) | 0.5 (≈ 1.28 µM) | 4 (≈ 10.3 µM) | 4 (≈ 10.3 µM) | 0.125 (≈ 0.321 µM) | 0.125 (≈ 0.321 µM) | 32 (≈ 82.2 µM) | 32 (≈ 82.2 µM) | 8 (≈ 20.5 µM) | 8 (≈ 20.5 µM) | 32 (≈ 82.2 µM) | 0.125 (≈ 0.321 µM) | IC50 [22]: 400 nM; IC50 [23]: 9.8 µM; IC50 (DNA gyrase subunit A): > 300 µM
CC[n+]1c(-c2ccccc2)c2cc(N)ccc2c2ccc(N)cc21.[Br-] [HOMIDIUM BROMIDE] | 16 | 16 | 2 | 4 | 4 | 1 | 4 | 4 | 4 | 16 | 4 | > 64 | 16 | 4 | 32 | 16 | 2 | 2 | 16 | 4 | –
COc1c(N2C[C@@H]3CCCN[C@@H]3C2)c(F)cc2c(=O)c(C(=O)O)cn(C3CC3)c12 [MOXIFLOXACIN] | 32 (≈ 79.7 µM) | – | 4 (≈ 9.96 µM) | 8 (≈ 19.9 µM) | 16 (≈ 39.9 µM) | 16 (≈ 39.9 µM) | > 64 | 0.06 (≈ 0.149 µM) | 0.25 (≈ 0.623 µM) | 0.5 (≈ 1.25 µM) | 4 (≈ 9.96 µM) | 4 (≈ 9.96 µM) | 0.25 (≈ 0.623 µM) | 0.125 (≈ 0.311 µM) | 32 (≈ 79.7 µM) | 16 (≈ 39.9 µM) | 16 (≈ 39.9 µM) | 16 (≈ 39.9 µM) | 8 (≈ 19.9 µM) | 0.125 (≈ 0.311 µM) | IC50 [22]: 1000 nM; IC50 [23]: 11.9 µM

Source: ChEMBL document CHEMBL1157373, “Dual targeting of DNA gyrase and topoisomerase IV: target interactions of heteroaryl isothiazolones in Staphylococcus aureus” (Antimicrob Agents Chemother, 2007)
